Test results reported in ChEMBL document CHEMBL1681713, “Lead detoxification activities and ADMET hepatotoxicities of a class of novel 5-(1-carbonyl-L-amino-acid)-2,2-dimethyl-[1,3]dithiolane-4-carboxylic acids” (Bioorg Med Chem Lett, 2011).

Legend:
Brain [1] = assay: Toxicity in mouse assessed as effect on copper level in brain per gram of organ at 0.4 mmol/kg, ip qd for 5 days; format: organism-based; settings: in vivo, 120 h
Brain [2] = assay: Toxicity in mouse assessed as effect on zinc level in brain per gram of organ at 0.4 mmol/kg, ip qd for 5 days; format: organism-based; settings: in vivo, 120 h
Mus musculus = assay: Toxicity in mouse assessed as change in bodyweight at 0.4 mmol/kg, ip qd for 5 days; format: organism-based; settings: in vivo, 120 h
Outline: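 Lead-loaded mice were given normal saline vehicle or test agent at 0.4 mmol/kg. Body weights were recorded and compared with the NS group to assess growth.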

Kidney [3] = assay: Detoxification activity against lead-induced toxicity in mouse assessed as reduction lead level in kidney per gram of organ at 0.4 mmol/kg, ip qd for 5 days measured 24 hrs last post dose by synchrotron X-ray fluorescence analysis; format: functional
Outline: (§1)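 Lead-loaded mice were given normal saline vehicle (negative control) or test agent at 0.2, 0.4 or 0.6 mmol/kg. Lead was measured in liver, kidney, left femur and brain and reported as mean ± SD µg Pb/g organ against the NS group.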

Kidney [4] = assay: Toxicity in mouse assessed as effect on iron level in kidney per gram of organ at 0.4 mmol/kg, ip qd for 5 days; format: organism-based; settings: in vivo, 120 h
Kidney [5] = assay: Toxicity in mouse assessed as effect on manganese level in kidney per gram of organ at 0.4 mmol/kg, ip qd for 5 days; format: organism-based; settings: in vivo, 120 h
Liver [6] = assay: Toxicity in mouse assessed as effect on manganese level in liver per gram of organ at 0.4 mmol/kg, ip qd for 5 days; format: organism-based; settings: in vivo, 120 h
Femur = assay: Detoxification activity against lead-induced toxicity in mouse assessed as reduction lead level in femurs per gram of organ at 0.4 mmol/kg, ip qd for 5 days measured 24 hrs last post dose by synchrotron X-ray fluorescence analysis; format: functional; outline: as §1
Kidney [7] = assay: Toxicity in mouse assessed as effect on zinc level in kidney per gram of organ at 0.4 mmol/kg, ip qd for 5 days; format: organism-based; settings: in vivo, 120 h
[8] = Detoxification activity against lead-induced toxicity in mouse assessed as reduction lead level in feces at 0.4 mmol/kg, ip qd for 5 days measured 24 hrs last post dose by synchrotron X-ray fluorescence analysis; format: functional
Outline: (§2)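 Lead-loaded mice were given normal saline vehicle, DL-penicillamine or NaDMS (positive controls), or test agent, each at 0.4 mmol/kg; n = 12 per group. Lead was measured in feces and urine and reported as mean ± SD µg Pb/g excrement against the NS group.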

Brain [9] = assay: Toxicity in mouse assessed as effect on manganese level in brain per gram of organ at 0.4 mmol/kg, ip qd for 5 days; format: organism-based; settings: in vivo, 120 h
Liver [10] = assay: Detoxification activity against lead-induced toxicity in mouse assessed as reduction lead level in liver per gram of organ at 0.4 mmol/kg, ip qd for 5 days measured 24 hrs last post dose by synchrotron X-ray fluorescence analysis; format: functional; outline: as §1
Brain [11] = assay: Toxicity in mouse assessed as effect on calcium level in brain per gram of organ at 0.4 mmol/kg, ip qd for 5 days; format: organism-based; settings: in vivo, 120 h
Brain [12] = assay: Toxicity in mouse assessed as effect on iron level in brain per gram of organ at 0.4 mmol/kg, ip qd for 5 days; format: organism-based; settings: in vivo, 120 h
Brain [13] = assay: Detoxification activity against lead-induced toxicity in mouse assessed as reduction lead level in brain per gram of organ at 0.4 mmol/kg, ip qd for 5 days measured 24 hrs last post dose by synchrotron X-ray fluorescence analysis; format: functional; outline: as §1
Liver [14] = assay: Toxicity in mouse assessed as effect on calcium level in liver per gram of organ at 0.4 mmol/kg, ip qd for 5 days; format: organism-based; settings: in vivo, 120 h
Liver [15] = assay: Toxicity in mouse assessed as effect on copper level in liver per gram of organ at 0.4 mmol/kg, ip qd for 5 days; format: organism-based; settings: in vivo, 120 h
Liver [16] = assay: Toxicity in mouse assessed as effect on zinc level in liver per gram of organ at 0.4 mmol/kg, ip qd for 5 days; format: organism-based; settings: in vivo, 120 h
Liver [17] = assay: Toxicity in mouse assessed as effect on iron level in liver per gram of organ at 0.4 mmol/kg, ip qd for 5 days; format: organism-based; settings: in vivo, 120 h
Kidney [18] = assay: Toxicity in mouse assessed as effect on calcium level in kidney per gram of organ at 0.4 mmol/kg, ip qd for 5 days; format: organism-based; settings: in vivo, 120 h
[19] = Detoxification activity against lead-induced toxicity in mouse assessed as reduction lead level in urine at 0.4 mmol/kg, ip qd for 5 days measured 24 hrs last post dose by synchrotron X-ray fluorescence analysis; format: functional; outline: as §2
Kidney [20] = assay: Toxicity in mouse assessed as effect on copper level in kidney per gram of organ at 0.4 mmol/kg, ip qd for 5 days; format: organism-based; settings: in vivo, 120 h

Row | SMILES | Activity (Brain [1]) [µg/g] | Activity (Brain [2]) [µg/g] | Activity (Mus musculus) [g] | Activity (Kidney [3]) [µg/g] | Activity (Kidney [4]) [µg/g] | Activity (Kidney [5]) [µg/g] | Activity (Liver [6]) [µg/g] | Activity (Femur) [µg/g] | Activity (Kidney [7]) [µg/g] | Activity [8] [µg/g] | Activity (Brain [9]) [µg/g] | Activity (Liver [10]) [µg/g] | Activity (Brain [11]) [µg/g] | Activity (Brain [12]) [µg/g] | Activity (Brain [13]) [µg/g] | Activity (Liver [14]) [µg/g] | Activity (Liver [15]) [µg/g] | Activity (Liver [16]) [µg/g] | Activity (Liver [17]) [µg/g] | Activity (Kidney [18]) [µg/g] | further results
1 | CC(C)[C@H](NC(=O)C1SC(C)(C)SC1C(=O)O)C(=O)O (stereo not given in full) | 2.55 | 34.51 | 29.9 | 6.16 | 95.56 | 1.4 | 1.4 | 14.93 | 27.64 | 4.76 | 0.76 | 3.19 | 72 | 57.35 | 1.49 | 60.24 | 3.51 | 36.49 | 155.25 | 76.97 | Activity [19]: 2.65 µg/g; Activity (Kidney [20]): 3.62 µg/g
2 | CC(C)C[C@H](NC(=O)C1SC(C)(C)SC1C(=O)O)C(=O)O (stereo not given in full) | 2.6 | 32.49 | 29.7 | 7.32 | 93.02 | 1.41 | 1.41 | 16.33 | 26.99 | 3.99 | 0.7 | 3.64 | 69.29 | 57.49 | 1.44 | 59.8 | 3.59 | 37.88 | 153.8 | 76.48 | Activity [19]: 3.44 µg/g; Activity (Kidney [20]): 3.65 µg/g
3 | CC1(C)SC(C(=O)O)C(C(=O)N[C@@H](CCC(N)=O)C(=O)O)S1 (stereo not given in full) | 2.64 | 34.68 | 29.6 | 6.86 | 94.48 | 1.33 | 1.37 | 14.59 | 28.09 | 4.5 | 0.69 | 3.07 | 71.82 | 57.66 | 1.02 | 59.07 | 3.76 | 37.85 | 153.02 | 76.93 | Activity [19]: 2.89 µg/g; Activity (Kidney [20]): 3.59 µg/g
4 | CC1(C)SC(C(=O)O)C(C(=O)N[C@@H](CCC(=O)O)C(=O)O)S1 (stereo not given in full) | 2.5 | 34.99 | 30.5 | 7.21 | 93.97 | 1.35 | 1.4 | 13.69 | 28.16 | 4.49 | 0.77 | 5.64 | 69.99 | 57.57 | 1.22 | 60.4 | 3.72 | 38.01 | 154.4 | 77.45 | Activity [19]: 2.65 µg/g; Activity (Kidney [20]): 3.73 µg/g
5 | CC1(C)SC(C(=O)O)C(C(=O)N[C@@H](Cc2ccccc2)C(=O)O)S1 (stereo not given in full) | 2.59 | 34.51 | 29.9 | 6.61 | 94.82 | 1.43 | 1.31 | 16.75 | 27.57 | 4.85 | 0.75 | 4.6 | 69.84 | 56.31 | 1.11 | 60.61 | 3.63 | 36.69 | 154.97 | 76.76 | Activity [19]: 1.72 µg/g; Activity (Kidney [20]): 3.59 µg/g
